SR-BI DiI-HDL act: SR-BI HDL lipid transfer activation; CHO ldlA[mSR-BI] cells, DiI-HDL uptake fluorescence, 3 h; 100 = double the neutral-control signal; AID 504775; activation, % at 12.5 µM; hit rate 0.096% among 320,000;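 active means mean replicate activation of at least 60% and every replicate at or above 60%; inconclusive means mean or all-replicate condition met, but not both; inactive means mean below 60% and not all replicates reaching 60%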;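 further: 0% = median plate neutral-control signal and 100% = twice that signal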
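system = CHO ldlA[mSR-BI] cells, LDL receptor-null, SR-BI overexpressing | medium = Ham's F12 with 0.5% BSA, HEPES 25 mM, pH 7.4 | probe or stimulus = DiI-HDL 10 µg/mL | compound dosing = single-point compound dose | incubation = compound exposure 3 h, 37 °C | technique = DiI fluorescence, bottom read | read-out = cell-associated DiI fluorescence as measure of HDL uptake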
CaV13 ICDI inh: Disruptors of the CACNA1D IQ motif to Ca2+-dependent inactivation inhibitor domain association, primary screening, Förster resonance energy transfer in intact living …; hit rate 0.098% among 340,000; inhibition, % at 12.3 µM; HEK cells, CFP/YFP FRET ICDI-IQ, plate reader, 10 min; percent FRET-ratio fall versus neutral wells;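 active means mean replicate inhibition of at least 30% and at least 1% of replicates passing that level; inconclusive means only one of the two criteria is met; inactive means neither criterion is met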;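 further: 0% = median of the neutral control wells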
V-ATPase pHluor: alters yeast V-ATPase proton transport; S. cerevisiae, pHLuorin cytosolic pH fluorescence; response, % at 10 µM; hit rate 0.37% among 350,000; AID 504577; in the data active means response mostly above about 7.3%, no sharp cut-off; inactive means mostly below about 5.4%; further: actives read high
Vif imaging: HIV Vif inhibition; HEK293T cells, Vif self-association by quenched fluorescence, imaging, 24 h; inhibition, % at 7.49 µM; hit rate 0.35% among 340,000; in the data active means inhibition above about 50%, passing the limit was not always enough; inconclusive means no clear call, values can overlap the other calls; inactive means below about 31%
SR-BI DiI inh: mouse SR-BI HDL lipid transfer inhibition. ldlA[mSR-BI] CHO cells, DiI-HDL uptake fluorescence, 3 h. AID 488896. hit rate 0.96% among 320,000. inhibition, % at 12.5 µM;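 active means mean replicate inhibition of at least 70% and a set share of replicates each scoring 70 or more; inconclusive means meets just one of the two criteria; inactive means fails both criteria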;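 further: 0% = median of neutral control wells and 100% = median of positive control wells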
NTR1 agonist: agonists of human neurotensin receptor NTR1. P30989. NTR1-U2OS beta-arrestin-GFP spot imaging, agonist mode. activation, % at 20 µM. hit rate 0.17% among 330,000;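 active means activation at or above 40% of the spot to cytoplasm intensity ratio, with at least 20 cells analyzed; inconclusive means wells under 20 cells, flagged as cytotoxic or low count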;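 further: 0% = DMSO without peptide and 100% = 100 nM NTR1 peptide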
Target sequence (P30989 whole entry, looked up): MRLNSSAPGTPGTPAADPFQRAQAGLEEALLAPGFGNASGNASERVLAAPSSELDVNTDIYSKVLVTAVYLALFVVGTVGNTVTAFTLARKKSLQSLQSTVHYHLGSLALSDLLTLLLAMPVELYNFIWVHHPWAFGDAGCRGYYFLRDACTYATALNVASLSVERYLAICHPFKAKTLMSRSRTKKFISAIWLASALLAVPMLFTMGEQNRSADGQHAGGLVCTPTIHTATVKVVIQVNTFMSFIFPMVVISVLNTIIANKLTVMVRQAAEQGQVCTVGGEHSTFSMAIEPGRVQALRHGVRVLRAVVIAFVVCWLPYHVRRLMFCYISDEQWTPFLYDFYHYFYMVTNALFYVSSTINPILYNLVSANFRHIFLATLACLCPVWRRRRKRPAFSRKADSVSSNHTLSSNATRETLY
NTR1 ag confirm: confirmation of agonists of human NTR1 | shares compounds with NTR1 agonist | hit rate 38% among 480 | activation, % at 20 µM | NTR1-U2OS beta-arrestin-GFP translocation imaging;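 active means mean activation at 20 µM of at least 40%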;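 further: 0% = DMSO without peptide and 100% = 100 nM NTR1 peptide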
VATPase regulator: modulates yeast V-ATPase proton transport. shares compounds with V-ATPase pHluor. S. cerevisiae pHLuorin cytosolic pH. response, % at 10 µM. hit rate 2% among 980. AID 602197; in the data active means response above about 24%;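 further: plate controls were vehicle wells for no effect and positive control wells for full effect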
Numbers without * were called inactive; ? = inconclusive; . = no result given. Hits are enriched below; roughly 1.7% of the tested compounds scored in any of these assays.

SMILES | SR-BI DiI-HDL act | CaV13 ICDI inh | V-ATPase pHluor | Vif imaging | SR-BI DiI inh | NTR1 agonist | VATPase regulator | others
O=C(Cn1nc(C(=O)O)c2ccccc2c1=O)Nc1ccc2c(c1)C(=O)c1ccccc1C2=O | . | . | . | . | . | 4 | .
COc1ccccc1N1CCN(C(=O)CSc2nc3ccccc3o2)CC1 | -24 | -6 | -1 | -2 | 24 | 2 | .
COC(=O)Cn1c(=O)c(C)nc2ccccc21 | 4 | -14 | -2 | 0 | -4 | 1 | -3
CCc1ccc(/C(C)=N/NC(=O)CNC(=O)/C=C/c2ccco2)cc1 | . | . | 25* | 7 | . | 1 | 0
CSc1nc2cc(S(=O)(=O)N3CCOCC3)ccc2s1 | 4 | -11 | 19* | -5 | -4 | 1 | 0
O=C(NCCc1cccs1)c1ccc(Cl)c(Cl)c1 | -11 | 2 | 8.8* | 4 | 11 | 3 | 1
Cc1cc2ccccc2c(=O)n1CC(=O)Nc1ccc2c(c1)OCCO2 | -5 | . | 2 | . | 5 | 46* | . | NTR1 ag confirm=-6
CC(=O)c1c(C)[nH]c(C(=O)NCc2cccc(Cl)c2)c1C | -35 | -7 | 9.6* | -1 | 35 | -2 | -2
CC(=O)Nc1nc(N2C(=O)c3ccccc3C2=O)n(-c2ccccc2)n1 | 18 | -5 | 7.0* | 4 | -18 | -1 | -1
Cc1ccc(N2CCN(S(=O)(=O)N3CCCCC3)CC2)cc1C | -2 | -5 | 11* | -7 | 2 | 3 | 2
CCOC(=O)Cn1c(=O)n(CC(=O)OCC)c2ccccc21 | -2 | -3 | 2 | 1 | 2 | 0 | -2
CCNC(=O)/C(C#N)=C/c1c(N2CCN(c3ccc(OC)cc3)CC2)nc2c(C)cccn2c1=O | 12 | -2 | 14* | -18 | -12 | 5 | 1
CN(C)CCC(=O)c1ccc(F)cc1 | 41 | -3 | 1 | 2 | -41 | 2 | 11
O=C(NCCc1c[nH]c2ccccc12)C1CCC(=O)N(CCc2cccc(F)c2)C1 (stereo not given) | -22 | -5 | 11* | -1 | 22 | 0 | -2
Cc1cc(Br)cn2c(Cc3cccc(F)c3)c(-c3ccco3)nc12 | . | -10 | . | . | . | . | .
O=C(Nc1ccc(Cl)cc1)c1nc[nH]c1C(=O)NCc1ccccc1 | 10 | -5 | 0 | 2 | -10 | 50* | . | NTR1 ag confirm=18
CC1CCc2c(sc3ncn(Cc4ccc(C(=O)O)cc4)c(=O)c23)C1 (stereo not given) | 7 | -2 | 6.6* | -13 | -7 | 1 | 3
Cc1ccc(F)c(NC(=O)/C(C#N)=C(\O)c2ccc(C(C)(C)C)cc2)c1 | -15 | -4 | 16* | . | 15 | 0 | 3
Cc1ccc(-c2nc(N/N=C/c3cccnc3)c3ccccc3n2)cc1 | -45 | . | 3 | . | 45 | 9 | .
CCCCCc1cc(=O)oc2c(C(CCN3CCCC(C)C3)c3ccc(N(C)C)cc3)c(OC)cc(OC)c12 (stereo not given) | 1 | . | -9 | 0 | -1 | 51* | . | NTR1 ag confirm=53*
COc1ccc(C(=O)C2CCN(C(=S)NCCc3ccc(OC)c(OC)c3)CC2)cc1 | -67 | 4 | 2 | -10 | 67 | 1 | .
O=C(Nc1ccccc1N1CCOCC1)C1CCCO1 (stereo not given) | 6 | -3 | 1 | 16 | -6 | 0 | .
COc1cc(/C=N/NC(=O)c2ccc(COc3cc(C)ccc3C(C)C)cc2)cc(OC)c1O | -54 | -6 | -3 | -4 | 54 | 7 | .
O=C1C=C(c2cccc3c2Oc2ccccc2S3)C[C@@H](c2ccc(Cl)cc2)C1 | -3 | -10 | 0 | -4 | 3 | 6 | .
COC(=O)Cc1ccc(NC(=S)N2CCN(c3ccc(F)cc3)CC2)cc1 | -23 | -5 | 2 | -4 | 23 | . | .
SMILES | SR-BI DiI-HDL act | CaV13 ICDI inh | V-ATPase pHluor | Vif imaging | SR-BI DiI inh | NTR1 agonist | VATPase regulator | others
O=c1c2ccccc2sn1-c1ccc(Cl)cc1 | . | -9 | 0 | -11 | . | . | -23
COCCNC(=O)c1cc2c(=O)n3cccc(C)c3nc2n1C | 8 | -3 | -5 | 0 | -8 | 1 | .
CSCCC(NC(=O)c1cccc(C)c1)C(=O)NCc1cccs1 (stereo not given) | 10 | -5 | -1 | 3 | -10 | -2 | .
COc1ccc([C@H]2C[C@@H](O)[C@H](n3cc(-c4ccc(F)cc4)nn3)CN2C(=O)C2CCCCC2)cc1 | . | -7 | 7.0* | -5 | . | . | 1
CC(C)=CCc1cc(-c2oc3cc(O)cc(O)c3c(=O)c2O)ccc1O | -67 | . | 1 | -14 | 67 | 21 | .
Cc1ccc(CS(=O)Cc2ccc(C(=O)N3CCN(C4CCCCC4)CC3)o2)cc1 (stereo not given) | 3 | -3 | -1 | -6 | -3 | 1 | .
CCOc1ccccc1Nc1nc(-c2sc(C)nc2C)cs1 | -66 | -9 | 8.3* | -5 | 66 | 15 | -1
N#C/C(=C\c1cc(Cl)cc(Cl)c1O)C(=O)NC1CCCCC1 | 1 | -7 | 15* | 7 | -1 | 1 | 1
Cc1c(OC(C)C(=O)NCC(O)c2ccccc2)ccc2c3c(c(=O)oc12)CCCC3 (stereo not given) | -39 | -13 | 10* | 0 | 39 | 3 | 2
COc1ccc(-c2[nH]c(-c3ccc4c(c3)OCO4)nc2-c2ccccc2)cc1 | -63 | -4 | 0 | . | 63 | 14 | .
O=C(Nc1ccc(Oc2c(F)c(F)c(F)c(F)c2F)cc1)OC1CCN2Cc3ccccc3N=C12 (stereo not given) | -22 | . | 0 | -9 | 39 | 40* | . | NTR1 ag confirm=54*
Cn1c2ccccc2c2ccc3c(c21)C(=O)C=CC3=O | -20 | -8 | 6 | -10 | 20 | . | .
Cc1cc(C)cc(OCC(O)CN2CCC(CN3C(=O)c4cccc5cccc(c45)C3=O)CC2)c1 (stereo not given) | -55 | -7 | 10 | 0 | 55 | 48* | . | NTR1 ag confirm=58*
O=C(c1cc(Br)ccc1O)N1CCN(S(=O)(=O)Cc2ccccc2)CC1 | -4 | -5 | -4 | -8 | 4 | -2 | .
O=c1/c(=C\c2ccc(O)cc2)sc2nc(-c3ccccc3)c(-c3ccccc3)n12 | . | -9 | -1 | -3 | . | 46* | . | NTR1 ag confirm=24
CN(C)S(=O)(=O)c1cccc(-c2nnc3n2CCCCC3)c1 | . | -10 | 3 | -5 | . | 1 | .
O=C(Nc1ccc([N+](=O)[O-])cc1)c1ccccc1F | -6 | 17 | 15* | -1 | 6 | 0 | 2
